The source made the active and inactive calls.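 Rule for the calls, unless noted: active = viability loss from added drug above about 55%, and viability with drug at most 40%, in both replicates (limit read from the data, passing the limit was not always enough); inconclusive = both conditions met in only one replicate; inactive = neither replicate meets both conditions.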

Test [1] is described as follows: reduced viability of SK-BR-3 breast cancer cells – cell-based, 24 h, human, pilot screen (AID 572;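 active = viability at or below 10% of carrier control in both of two separate runs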;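 note: compound exposure lasted between 18 and 24 h rather than exactly 24 h; 100% = carrier-treated control wells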). The settings on record: SK-BR-3 viability, CellTiter-Glo luminescence, at 10 µM, stronger effect = lower value. For orientation: Cellular ATP, detected with luciferase, serves as a proxy for viable cell number.
Test [2] can be described thus: HUVEC growth inhibition – cell-based, human, primary screen (AID 575;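 active = viability at or below 30% in both replicate assays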;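 note: 100% = median of untreated cell wells with 0.1% DMSO on each plate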). Conditions: HUVEC proliferation, CellTiter-Glo luminescence, 72 h; at 10 µM; stronger effect = lower value. In outline:
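Material: primary human umbilical vein endothelial cells / Schedule: 72 h exposure, 37 °C, 5% CO2, 30 min RT equilibration / Signal: ATP-based CellTiter-Glo luminescent read / Read-out basis: percent of median DMSO-control luminescence / Control set: 32 DMSO-only cell-control wells (high), 32 MePR drug-control wells (low) per plate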

Test [3] in a line: H69AR cell proliferation blockers – human, duplicate replicates, primary screen (AID 580;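 active = viability at or under a set limit in both replicates, limit being median viability minus 3 SD, cut at about 48% in these data, passing the limit was not always enough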;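 note: 100% = mean luminescence of untreated wells and 0% = no signal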). Conditions: H69AR lung tumor cells viability, ATP luminescence, 72 h; at 10 µM; stronger effect = lower value.
A short description of test [4]: MRP1 drug-resistance reversers in H69AR cells – cell-based, doxorubicin co-treatment, pilot screen (AID 601). Conditions: CellTiter-Glo, 72 h, at 10 µM; for differential viability (reversal): stronger effect = higher value.
Test [5] in a line: yeast transport mutant growth inhibition pilot in 384-well plates, post-Golgi transport modulator project (AID 636; in the data active = inhibition above about 31%). Conditions: absorbance 615 nm, about 18 h, stronger effect = higher value.
Test [6] can be described thus: growth suppression of yeast trafficking mutant, preliminary HTS, modulators of trafficking downstream of Golgi apparatus project, 1536-format plate, OD 615 nm (AID 637; in the data active = inhibition above about 30%). The settings on record: yeast transport mutant growth, absorbance 615 nm, 18 h; stronger effect = higher value.
Setting [7] is: H69AR cells + 2 uM doxorubicin, measured here: viability with 2 uM doxorubicin, stronger effect = lower value.
The mark [8] stands for this setting: H69AR cells, compound alone cytotoxicity.

A word on the viability: it is a read-out of living cells in per cent, often relative to untreated cells. As usually defined, the inhibition is the change of the read-out against control, counted positive when it falls. Turning to `CCC(C(=O)N1CCc2cc(OC)c(OC)cc2C1)c1ccccc1` (stereo unspecified), the viability in test [1] was 99% (inactive); in test [2] it was 109% (inactive); in test [3] it was 94.5% (inactive); in test [4] (setting [7]), 92%; in test [4] (setting [8]), 94.5%. In test [4] (H69AR cells + 2 uM doxorubicin), the differential viability (reversal) is 2.46% (inactive). Moreover, the figures for the inhibition in test [5] and in test [6] were -4.52% (inactive) and -11.9% (inactive), respectively.

With `COc1ccc(C)cc1-n1nnnc1SC/C(O)=C(\C#N)c1nc2ccccc2[nH]1`, the viability is 96% (inactive) in test [1]; 86.6% (inactive) in test [2]; 85.2% (inactive) in test [3]; 98.4% in test [4] (setting [7]); 85.2% in test [4] (setting [8]). For the same molecule, in test [4] (H69AR cells + 2 uM doxorubicin), the differential viability (reversal) was -13.1% (inactive). Besides, the inhibition in test [5] is -4.11% (inactive); in test [6] it was 1.27% (inactive).

With `CC(=O)OC[C@H]1O[C@@H](n2ncc(=O)[nH]c2=O)[C@H](OC(C)=O)[C@@H]1OC(C)=O`, the viability in test [1] is 103% (inactive); in test [2], 84.3% (inactive); in test [3] it was 91.3% (inactive); in test [4] (setting [7]), 88.2%; in test [4] (setting [8]) it was 91.3%. In addition, the differential viability (reversal) in test [4] (H69AR cells + 2 uM doxorubicin) is 3.12% (inactive). The figures for the inhibition in test [5] and in test [6] were -0.39% (inactive) and 3.17% (inactive), respectively.

On to `COc1cccc(NC(=O)N(Cc2ccco2)C(C)c2cccs2)c1` (stereo unspecified), for which the viability in test [1] is 92% (inactive); in test [2], 88.9% (inactive); in test [3], 89.8% (inactive); in test [4] (setting [7]), 73%; in test [4] (setting [8]) it was 89.8%. Moreover, the differential viability (reversal) in test [4] (H69AR cells + 2 uM doxorubicin) was 16.8% (inactive). For the same molecule, the inhibition in test [5] is -0.52% (inactive); in test [6], -4.1% (inactive).

For `CC(C)n1nnnc1SCC(=O)Nc1ccccc1N1CCOCC1`, the viability in test [1] is 53% (inactive); in test [2], 98.4% (inactive); in test [3] it was 98.5% (inactive); in test [4] (setting [7]), 99%; in test [4] (setting [8]), 98.5%. In addition, the differential viability (reversal) in test [4] (H69AR cells + 2 uM doxorubicin) is -0.48% (inactive). The inhibition is -5.75% (inactive) in test [5] and 2.73% (inactive) in test [6].

On to `Cc1c(NC(=O)CCc2ccc(S(=O)(=O)N3CCOCC3)cc2)c(=O)n(-c2ccccc2)n1C`, for which the viability in test [1] was 93% (inactive); in test [2], 109% (inactive); in test [3] it was 100% (inactive); in test [4] (setting [7]) it was 89.8%; in test [4] (setting [8]) it was 100%. In test [4] (H69AR cells + 2 uM doxorubicin), the differential viability (reversal) is 10.3% (inactive). The inhibition in test [5] was -3.77% (inactive); in test [6], -8.2% (inactive).

Turning to `COc1ccccc1CNC(=O)Nc1cccs1`, the viability was 126% (inactive) in test [1]; 63.8% (inactive) in test [2]; 72.1% (inactive) in test [3]; 66.5% in test [4] (setting [7]); 72.1% in test [4] (setting [8]). In test [4] (H69AR cells + 2 uM doxorubicin), the differential viability (reversal) was 5.65% (inactive). Besides, the results for the inhibition in test [5] and in test [6] were -0.78% (inactive) and 4.1% (inactive), respectively.

`COC(=O)c1[nH]c2ccc(C)cc2c1NC(=O)CN1CCN(C(=O)c2ccccc2)CC1`: the viability in test [1] is 130% (inactive); in test [2], 94% (inactive); in test [3] it was 78.4% (inactive); in test [4] (setting [7]), 44.9%; in test [4] (setting [8]), 78.4%. Further, the differential viability (reversal) in test [4] (H69AR cells + 2 uM doxorubicin) is 33.4% (inactive). Also, the inhibition in test [5] is -4.67% (inactive); in test [6], -0.36% (inactive).

On to `COc1ccc(CN(C2CCCC2)S(=O)(=O)c2ccc(-n3cnnn3)cc2)cc1OC`, for which the viability is 71% (inactive) in test [1]; 80.5% (inactive) in test [2]; 81.6% (inactive) in test [3]; 95.6% in test [4] (setting [7]); 81.6% in test [4] (setting [8]). Besides, in test [4] (H69AR cells + 2 uM doxorubicin), the differential viability (reversal) was -14% (inactive). For the same molecule, the inhibition in test [5] was -7.12% (inactive); in test [6], 0.81% (inactive).

As for `CC(=O)N1CCc2cc(S(=O)(=O)NCCC(=O)Nc3cc(C)cc(C)c3)ccc21`, the viability in test [1] was 95% (inactive); in test [2] it was 104% (inactive); in test [3], 95.6% (inactive); in test [4] (setting [7]), 95.3%; in test [4] (setting [8]) it was 95.6%. Also, in test [4] (H69AR cells + 2 uM doxorubicin), the differential viability (reversal) was 0.35% (inactive). Also, the inhibition was -4.93% (inactive) in test [5] and -4% (inactive) in test [6].

With `CC(=O)Nc1ccc(NC(=O)Cn2cc3c(n2)CCC(C)C3)cc1` (stereo unspecified), the viability in test [1] was 108% (inactive); in test [2] it was 103% (inactive); in test [3], 90.6% (inactive); in test [4] (setting [7]) it was 94.6%; in test [4] (setting [8]), 90.6%. Besides, the differential viability (reversal) in test [4] (H69AR cells + 2 uM doxorubicin) was -4.05% (inactive). The inhibition is -8.24% (inactive) in test [5] and -8.73% (inactive) in test [6].

As for `Cc1cc(C)c(NC2=NCC(=O)N2C2CCCCC2)c(C)c1`, the viability is 106% (inactive) in test [1]; 107% (inactive) in test [2]; 86.3% (inactive) in test [3]; 91.5% in test [4] (setting [7]); 86.3% in test [4] (setting [8]). The differential viability (reversal) in test [4] (H69AR cells + 2 uM doxorubicin) was -5.14% (inactive). The inhibition in test [5] is -7.53% (inactive); in test [6], -3.09% (inactive).
